Assay outcomes (PubChem)
Shown are actives, neighbours in structure and some others; about 1.8% of the full set was active somewhere.
DNMT1 inh: blocks human DNA methyltransferase DNMT1; inhibition (reported as % activation of signal), % at 10 µM; AID 588458; P26358; DNMT1 molecular beacon, Hinp1I cleavage, fluorescence; 360,000 tested, 0.83% active; in the data active means inhibition above about 50%
SUMO1 PPI mod: modulators of human SUMO1-mediated protein-protein interactions | P63165 | SUMO1 binding to a labelled peptide, TR-FRET, 1 h | inhibition, % at 20 µM | 360,000 tested, 0.33% active; in the data active means inhibition above about 37%
Target sequence (P63165 whole entry, looked up): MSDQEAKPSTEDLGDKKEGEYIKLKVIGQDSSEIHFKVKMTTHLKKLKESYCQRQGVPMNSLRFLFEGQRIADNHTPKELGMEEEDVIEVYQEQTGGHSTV
STEP inh: STEP (human) phosphatase inhibition. P54829. recombinant STEP, OMFP fluorogenic substrate, fluorescence. inhibition, % at 20 µM. 360,000 tested, 0.25% active. AID 588621;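 active means inhibition at 20 µM, scaled per plate between control wells, above about 37%, limit read from the data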
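medium = Bis-Tris buffer pH 6.0, 2.5 mM DTT, 0.005% Tween 20 | test system = STEP (striatal-enriched tyrosine phosphatase) enzyme, cell-free | measure = normalized % inhibition | compound dosing = 20 µM, 1% DMSO | also added = 25 µM OMFP | schedule = reaction 20 min, ambient temperature | measured by = fluorescence read at 480 nm ex / 540 nm em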
LMPTP block: blocks human LMPTP phosphatase | P24666 | inhibition, % at 20 µM | 360,000 tested, 0.22% active | recombinant LMPTP-A, OMFP fluorogenic substrate, fluorescence intensity;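 active means compounds that cut the enzyme signal by at least half of the control window in the single-dose screen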
Target sequence (P24666 whole entry, looked up): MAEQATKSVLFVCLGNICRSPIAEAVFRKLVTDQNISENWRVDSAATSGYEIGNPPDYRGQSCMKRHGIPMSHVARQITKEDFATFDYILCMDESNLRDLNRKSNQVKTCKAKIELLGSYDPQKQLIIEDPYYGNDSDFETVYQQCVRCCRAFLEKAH
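Test system – LMPTP-A enzyme · Amount – LMPTP-A at 0.625 nM final in the reaction · Buffer or medium – Bis-Tris pH 6.0, DTT, detergent · Reagent – OMFP 400 µM · Doses – single 20 µM dose · Schedule – reaction 50 min, room temperature, dark · Detection – fluorescence intensity of OMFP turnover product · Evaluation – percent inhibition versus substrate-only and uninhibited controls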
Scp1 inh: blocks human Scp-1 phosphatase activity | Recombinant Scp1, phosphopeptide, malachite green phosphate absorbance | inhibition, % at 20 µM | 340,000 tested, 0.88% active;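 active means inhibition above about 50% at 20 µM, limit read from the data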
Target sequence (Q9GZU7 76-261 limits assumed): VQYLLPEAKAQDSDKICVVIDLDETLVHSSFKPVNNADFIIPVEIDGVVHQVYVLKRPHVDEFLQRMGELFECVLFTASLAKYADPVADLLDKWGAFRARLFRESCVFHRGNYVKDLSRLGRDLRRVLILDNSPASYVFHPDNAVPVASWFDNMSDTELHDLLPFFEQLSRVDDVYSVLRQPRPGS
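System: truncated SCP-1 phosphatase (76-261aa); medium: Tris acetate buffer pH 5.5 with MgCl2 and Tween-20; incubation: 45 min room-temperature reaction, 5 min colour, 30 min stabiliser; compound: single 20 µM dose, 1% DMSO; reagent: Phosphorylated 17-residue peptide substrate; read-out: % inhibition at 20 µM; technique: colorimetric free-phosphate detection, absorbance 630 nm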
Scp1 confirm: confirmation of human Scp-1 phosphatase inhibitors; shares compounds with Scp1 inh; recombinant SCP-1 catalytic domain, phosphate release, malachite green absorbance; inhibition, % at 20 µM; 2,500 tested, 61% active
MG interference: counter-screen for Scp-1 inhibitors: colorimetric interference; shares compounds with Scp1 inh; Colorimetric interference counterscreen, malachite green absorbance 630 nm; apparent inhibition (interference), % at 20 µM; 2,500 tested, under 10 active;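 further: compounds added after enzyme reaction finished so only phosphate colour detection is probed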
Scp1 DSF: Scp-1 (human) binding by thermal shift; Recombinant SCP1, Sypro Orange thermal shift Tm; shares compounds with Scp1 inh; 1,500 tested, 25% active; thermal shift relative to vanadate control, % at 40 µM;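 active means substances whose mean melting-temperature shift, as a percentage of the reference inhibitor's shift, reaches about 5.3%, limit read from the data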
Large screens that a line does not name were inactive (follow-up assays come after a bar, where shown).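 How the source made its calls, unless noted: active means inhibition of at least 30% at 20 µM; inactive means the rest.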

Cc1ccc(-n2nc3c(=O)n(CC(=O)NCc4ccccn4)nc(C)c3c2C)cc1	none
O=S(=O)(c1ccc(F)cc1)N1CCCN(c2nccc(C(F)(F)F)n2)CC1	none
O=C(Cn1ccc(C(F)(F)F)n1)Nc1cccc(S(=O)(=O)N2CCCCC2)c1	none
C=CCOc1ccc(/C=C\c2nc(O)c([N+](=O)[O-])c(=O)[nH]2)cc1OC	Scp1 inh 62.0 | Scp1 confirm 58.8 | MG interference inactive | Scp1 DSF inactive
O=C(COC(=O)c1cc(-c2ccccc2Cl)nc2ccccc12)Nc1ncc(C(F)(F)F)cc1Cl	Scp1 inh 50.3 | Scp1 confirm 35.7 | MG interference inactive | Scp1 DSF inactive
CSc1ccc(/C=N/NC(=O)c2ccc(C)c(C)c2)cc1	Scp1 inh 83.3 | Scp1 confirm 59.3 | MG interference inactive | Scp1 DSF inactive
Cc1noc(C)c1C(=O)Nc1cccc2ncccc12	none
COc1ccc(N2CC(C(=O)N/N=C/c3ccccc3)CC2=O)cc1 (configuration not stated)	none | Scp1 confirm inactive | MG interference inactive
COc1ccc(CNC(=O)C(OC(=O)c2ccco2)c2ccccc2F)cc1 (configuration not stated)	Scp1 inh 57 | Scp1 confirm inactive | MG interference inactive
Cc1ccc(S(=O)(=O)C[C@@H]2OC3CCCCC3N2S(=O)(=O)c2ccc(C)cc2)cc1 (some centres not stated)	none (no result: DNMT1 inh, STEP inh, Scp1 inh)
Fc1cc(F)cc(-c2c(-c3ccccc3)ncc3ccc(F)cc23)c1	Scp1 inh 85 | Scp1 confirm 38 | MG interference inactive | Scp1 DSF inactive
CCCCNC(=O)c1nc(C2CCN(S(=O)(=O)c3cccc(C(F)(F)F)c3)CC2)oc1-c1cccc(C(F)(F)F)c1	none (no result: Scp1 inh)
CCN(C[C@H]1N[C@@](Cc2ccccc2)(C(=O)OC)[C@H]2C(=O)N(C)C(=O)[C@@H]12)C(=O)COC	Scp1 inh 50.4 | Scp1 confirm inactive | MG interference inactive
Cn1c(NC(=O)c2ccccc2)cc(=O)n(C)c1=O	none
Nc1ccc(-c2cnc[nH]2)cc1[N+](=O)[O-]	none
C=CC1=C(C(=O)O)N2C(=O)[C@@H](NC(=O)/C(=N\O)c3csc(N)n3)[C@H]2SC1 (stereo in doubt)	DNMT1 inh 89, SUMO1 PPI mod 63, STEP inh 73, LMPTP block 79, Scp1 inh 98 | Scp1 confirm 60 | MG interference inactive | Scp1 DSF inactive
COc1cccc(NC(=O)C2CCCCC2)c1	Scp1 inh 69.6 | Scp1 confirm inactive | MG interference inactive
CCCNC(=O)C1(C)CCCN(Cc2ccc3ccccc3c2)C1 (configuration not stated)	none (no result: Scp1 inh)
O=C(c1ccc(Cn2cc([N+](=O)[O-])cn2)o1)N1CCCCCC1	none
COCc1c(C(=O)N2CCN(Cc3c(F)cccc3Cl)CC2)oc2ccccc12	Scp1 inh 52.7 | Scp1 confirm inactive | MG interference inactive
COc1ccc(-c2nnc(-c3ccc(F)cc3)o2)cc1	none
CCOC(=O)/C=C/[C@H]1CC(c2ccccc2)(c2ccccc2)CO1	none
CC(=O)c1ccc(NC(=O)CCS(=O)(=O)c2ccc3c(c2)n(C)c(=O)c(=O)n3C)cc1	Scp1 inh 71 | Scp1 confirm 31 | MG interference inactive | Scp1 DSF inactive
Cc1ccc([C@@H]2CC(=O)[C@@H]3CN(S(=O)(=O)c4ccc(C)cc4)[C@H](c4cccc(Cl)c4)C[C@@H]3N2S(=O)(=O)c2ccc(Cl)cc2)cc1	none (no result: Scp1 inh)
Cc1ccn2c(=O)nc(SCC(=O)NCc3ccccc3Cl)nc2c1	none | Scp1 confirm 57 | MG interference inactive | Scp1 DSF inactive
O=C(N/N=C/c1ccc(-c2cccc([N+](=O)[O-])c2)o1)c1ccccc1O	Scp1 inh 74.5 | Scp1 confirm 76.7 | MG interference inactive | Scp1 DSF 9.2
COc1ccccc1Nc1nn2c(=O)c3ccc(C(=O)N4CCCCC4)cc3nc2s1	none
CCCn1c2c(c(=N)c3c1CCC3)CCCC2	Scp1 inh 74 | Scp1 confirm inactive | MG interference inactive
COc1ccc(C(=O)Nc2ccc3ccccc3c2)cc1OC	none
C[C@H]1CN([C@@H](C)CO)C(=O)c2cccc(NC(=O)c3ccncc3)c2O[C@H]1CN(C)C(=O)Nc1ccccc1	Scp1 inh 95 | Scp1 confirm 72 | MG interference inactive | Scp1 DSF inactive
COc1ccc(-c2noc(CCC(=O)N3CCN(c4cccc(OC)c4)CC3)n2)cc1	none
CCOC(=O)c1[nH]c(C)c(C(=O)OCC(=O)N2CCc3ccccc32)c1C	none
CC(Nc1cc(N2CCN(C(=O)C(C)(C)C)CC2)ccc1[N+](=O)[O-])c1ccccc1 (configuration not stated)	Scp1 inh 53 | Scp1 confirm inactive | MG interference inactive
COc1ccc(CCN2CC(C(=O)Nc3ccccc3F)CC2=O)cc1OC (configuration not stated)	none
COCC(=O)N/N=C/c1ccc(Sc2nc3ccccc3s2)o1	none
O=C(NN1C(=O)C2C(C1=O)C1C=CC2C12CC2)c1ccc(Cl)cc1 (configuration not stated)	none
O=c1[nH]c(/C=C\c2ccc(O)c(O)c2)nc(O)c1[N+](=O)[O-]	none | Scp1 confirm 45 | MG interference inactive | Scp1 DSF 6.2
O=C(Cc1nnc(NC(=O)c2ccccc2)s1)N/N=C/c1ccc(O)cc1	Scp1 inh 62 | Scp1 confirm 49 | MG interference inactive | Scp1 DSF inactive
NC(=O)CCC(NS(=O)(=O)c1ccc(Cl)cc1)C(=O)NCC1CCCCC1 (configuration not stated)	none
C[C@H](CO)N1C[C@H](C)[C@@H](CN(C)Cc2ccc(Cl)c(Cl)c2)Oc2c(NC(=O)c3ccncc3)cccc2C1=O	Scp1 inh 54.4 | Scp1 confirm inactive | MG interference inactive
CCOc1ccccc1NC(=O)CCS(=O)(=O)c1ccc(Br)cc1	DNMT1 inh 104.6, SUMO1 PPI mod 56.6, Scp1 inh 92.2 | Scp1 confirm 66.9 | MG interference inactive | Scp1 DSF inactive
Cc1nn(CCc2nn[nH]n2)c2nc(-c3ccccc3)cc(C(F)(F)F)c12	Scp1 inh 63.6 | Scp1 confirm 70.6 | MG interference inactive | Scp1 DSF inactive
O=C(NCCN1CCNC1=O)C1CCC(=O)N(Cc2ccccc2F)C1 (configuration not stated)	none | Scp1 confirm inactive | MG interference inactive
CC(Sc1nc(N)cc(N)n1)C(=O)NCCC1=CCCCC1 (configuration not stated)	none
Cc1ccc(-c2c(C#N)c(N)n3c(nc4ccccc43)c2C#N)cc1	Scp1 inh 57 | Scp1 confirm inactive | MG interference inactive
